Starred links: 1 amine or outer side, 2 acyl side, 3 side chain; linkers in the order of their positions; H or OH if unused. Positions of bridges follow the written chain, without caps; N, C: chain ends. Non-standard residues stand in square brackets, D forms with d. Residues, ends and D or L forms follow the SMILES beside them. X1 = O=C(CC1(S[*:2])CCCCC1)[*:1]; Orn = NCCC[C@H](N)C(=O)O
Tests used:
Rattus norvegicus [1] = test: (§1) Antivasopressor activity in vivo in phenoxybenzamine pre-treated rats.; type: functional
Procedure, shortened: (§2)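 Rats pretreated with phenoxybenzamine, under urethane anesthesia; antagonist given iv; agonist USP Posterior Pituitary Reference Standard; read-out is pressor response. Effective dose (nmol/kg) is the dose that cuts the response to 2X units of agonist to that of 1X unit, interpolated semilogarithmically from bracketing doses. pA2 assumes a 67 mL/kg distribution volume. SEM is given where there are ≥4 independent estimates.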

Rattus norvegicus [2] = test: In vivo inhibition of estrogen induced changes in interuterine pressure in rats.; type: functional
Procedure, shortened: (§3)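 Rats pretreated with estrogen, under urethane anesthesia; antagonist given iv; read-out is change in integrated intrauterine pressure; agonist synthetic oxytocin. Effective dose (nmol/kg) is the dose that cuts the response to 2X units of agonist to the response to 1X unit, interpolated on a semilog scale from doses above and below it. pA2 is derived assuming a 67 mL/kg distribution volume.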

Rattus norvegicus [3] = test: Antidiuretic activity in rats as intravenous dose required for reduction of 2x agonist response to equal 1x effect in estrogen pretreated rats; type: functional, Urine
Rattus norvegicus [4] = test: as §1; type: functional, organism-based; conditions: read-out: pA2 (converted); procedure, shortened: as §2
Rattus norvegicus [5] = test: Antioxytocic potencies (change in interuterine pressure) in vivo in estrogen pre-treated rats.; type: functional, organism-based; conditions: read-out: pA2 (converted); procedure, shortened: as §3
Rattus norvegicus [6] = test: Antiantidiuretic activity in vivo in hydrated rats under ethanol anaesthesia.; type: functional, organism-based; conditions: Urine, read-out: pA2 (converted)
Procedure, shortened: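 Hydrated rats under ethanol anaesthesia; antagonist given iv against the USP Posterior Pituitary Reference Standard as agonist. Effective dose (nmol/kg) is the dose that cuts the response to 2x units of agonist to equal the response to 1x unit. It is estimated by interpolation on a semilog scale between doses above and below it. pA2 assumes a volume of distribution of 67 mL/kg. Where SEM is given, n ≥4 estimates.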

Rattus norvegicus [7] = species on record: Rattus norvegicus; test: Antioxytoxic activity in vitro in isolated uteri from estrogen pretreated rats suspended in Mg supplemented Dyke-Hastings solution.; type: functional; conditions: read-out: pA2 (converted)
Procedure, shortened: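 Isolated rat uterus in bath medium with Mg2+; agonist USP Posterior Pituitary Reference Standard. pA2 is the −log of the effective molar antagonist concentration that reduces the response to a dose of agonist to the response to half that dose. It is interpolated semilogarithmically from concentrations above and below it. SEM is given where there are ≥4 independent estimates.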

Rattus norvegicus [8] = species on record: Rattus norvegicus; test: Antioxytoxic activity in vitro in isolated uteri from estrogen pretreated rats suspended in Mg-free Dyke-Hastings solution.; conditions: read-out: pA2 (converted)

Structure (SMILES) | ED (Rattus norvegicus [1]) [nM/kg] | ED (Rattus norvegicus [2]) [nM/kg] | ED (Rattus norvegicus [3]) [nM/kg] | Kb (Rattus norvegicus [4]) [nM] | Kb (Rattus norvegicus [5]) [nM] | Kb (Rattus norvegicus [6]) [nM] | Kb (Rattus norvegicus [7]) [nM] | Kb (Rattus norvegicus [8]) [nM]
COc1ccc(C[C@H]2NC(=O)CC3(CCCCC3)SSC[C@@H](C(=O)N3CCC[C@H]3C(=O)N[C@@H](CCCN=C(N)N)C(=O)NCC(N)=O)NC(=O)[C@H](CC(N)=O)NC(=O)[C@H](C(C)C)NC(=O)[C@H](Cc3ccccc3)NC2=O)cc1 | 0.23 | 1.9 | 1.2 |  |  |  |  | 
CC[C@H](C)[C@@H]1NC(=O)[C@@H](Cc2ccccc2)NC(=O)CC2(CCCCC2)SSC[C@@H](C(=O)N2CCC[C@H]2C(=O)N[C@@H](CCCN=C(N)N)C(=O)NCC(N)=O)NC(=O)[C@H](CC(N)=O)NC(=O)[C@H](C(C)C)NC1=O | 17 | 2.5 | 45 |  |  |  |  | 
CCOc1ccc(C[C@H]2NC(=O)CC3(CCCCC3)SSC[C@@H](C(=O)N3CCC[C@H]3C(=O)N[C@@H](CCCCN)C(=O)NCC(N)=O)NC(=O)[C@H](CC(N)=O)NC(=O)[C@H](C(C)C)NC(=O)[C@H](Cc3ccccc3)NC2=O)cc1 ([dY](Et)FVNCPKG-NH2; linker N-5 via X1) [listing 1 of 2 here] | 0.48 | 1.9 | 1.5 |  |  |  |  | 
CCOc1ccc(C[C@H]2NC(=O)CC3(CCCCC3)SSC[C@@H](C(=O)N3CCC[C@H]3C(=O)N[C@@H](CCCCN)C(=O)NCC(N)=O)NC(=O)[C@H](CC(N)=O)NC(=O)[C@H](C(C)C)NC(=O)[C@H](Cc3ccccc3)NC2=O)cc1 ([dY](Et)FVNCPKG-NH2; linker N-5 via X1) [listing 2 of 2 here] |  |  |  | 6.92 | 26.9 | 19.1 | 10.5 | 13.5
COc1ccc(C[C@H]2NC(=O)CC3(CCCCC3)SSC[C@@H](C(=O)N3CCC[C@H]3C(=O)N[C@@H](CCCN=C(N)N)C(=O)NCC(N)=O)NC(=O)[C@H](CC(N)=O)NC(=O)[C@H](CCC(N)=O)NC(=O)[C@H](Cc3ccccc3)NC2=O)cc1 |  |  |  | 5.37 | 33.9 | 105 | 4.79 | 13.5
CCOc1ccc(C[C@H]2NC(=O)CC3(CCCCC3)SSC[C@@H](C(=O)N3CCC[C@H]3C(=O)N[C@@H](CCCN=C(N)N)C(=O)NCC(N)=O)NC(=O)[C@H](CC(N)=O)NC(=O)[C@H](C(C)C)NC(=O)[C@H](Cc3ccccc3)NC2=O)cc1 ([dY](Et)FVNCPRG-NH2; linker N-5 via X1) | 0.45 | 2.6 | 1.1 |  |  |  |  | 
COc1ccc(C[C@@H]2NC(=O)CC3(CCCCC3)SSC[C@@H](C(=O)N3CCC[C@H]3C(=O)N[C@@H](CCCN=C(N)N)C(=O)NCC(N)=O)NC(=O)[C@H](CC(N)=O)NC(=O)[C@H](C(C)C)NC(=O)[C@H](Cc3ccccc3)NC2=O)cc1 | 0.29 | 8 | 3.1 |  |  |  |  | 
CC[C@H](C)[C@@H]1NC(=O)[C@H](Cc2ccc(OC)cc2)NC(=O)CC2(CCCCC2)SSC[C@@H](C(=O)N2CCC[C@H]2C(=O)N[C@@H](CCCN)C(N)=O)NC(=O)[C@H](CC(N)=O)NC(=O)[C@H]([C@@H](C)O)NC1=O (Y(Me)ITNCP[Orn]-NH2; linker N-5 via X1) |  |  |  | 105 | 24.5 | ~1580 | 2.75 | 6.76
CC[C@H](C)[C@@H]1NC(=O)[C@H](Cc2ccc(OC)cc2)NC(=O)CC2(CCCCC2)SSC[C@@H](C(=O)N2CCC[C@H]2C(=O)N[C@@H](CCCN)C(=O)NCC(N)=O)NC(=O)[C@H](CC(N)=O)NC(=O)[C@H](CCC(N)=O)NC1=O (Y(Me)IQNCP[Orn]G-NH2; linker N-5 via X1) | 0.8 | 4.2 | 0.01 |  |  |  |  | 
COc1ccc(C[C@H]2NC(=O)CC3(CCCCC3)SSC[C@@H](C(=O)N3CC=C[C@H]3C(=O)N[C@@H](CCCN=C(N)N)C(=O)NCC(N)=O)NC(=O)[C@H](CC(N)=O)NC(=O)[C@H](C(C)C)NC(=O)[C@H](Cc3ccccc3)NC2=O)cc1 | 0.55 | 1.17 | 1.7 |  |  |  |  | 

Reference: ChEMBL document CHEMBL1124668, “Solid-phase synthesis of 16 potent (selective and nonselective) in vivo antagonists of oxytocin” (J Med Chem, 1989)
